# Laboratory results as given in ChEMBL document CHEMBL1671863, “Inhibition of OXA-1 beta-lactamase by penems” (Antimicrob Agents Chemother, 2008).
# pKi: −log10 of the molar value. The source made the active and inactive calls. No cut-off for these calls is given here.
# Experiments:
# [1] = Ratio of Kcat to Kinact for beta-lactamase OXA-1 expressed in Escherichia coli BL21 (DE3) using nitrocefin substrate by spectrophotometry
# Outline: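 Partition ratio kcat/kinact set by turnover number: purified OXA-1 (40 μM) mixed 1:1 with inhibitor, 23°C, 50 mM sodium phosphate plus 20 mM bicarbonate, nitrocefin as reporter; inactivation followed up to 900 s and recovery of activity checked to 24 h.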
# [2] = Ratio of Kinact to Ki for beta-lactamase OXA-1 expressed in Escherichia coli BL21 (DE3) using nitrocefin substrate by spectrophotometry
# Outline: (§1)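 Periplasmic OXA-1 (IPTG-induced, purified by isoelectric focusing ± gel filtration) assayed at 23°C in 50 mM sodium phosphate with 20 mM bicarbonate; 18 nM enzyme, 75 μM nitrocefin read at 482 nm with rising inactivator (penems 50–1,100 nM, tazobactam 50–3,000 μM). kobs from time-course fits plotted against inhibitor concentration gave kinact, then Ki.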
# [3] = Inhibition of beta-lactamase OXA-1 expressed in Escherichia coli BL21 (DE3) using nitrocefin substrate by spectrophotometry; outline: as §1
# [4] = Inhibition of beta-lactamase OXA-1 expressed in Escherichia coli DH10B assessed as reduction of piperacillin MIC at 4 mg/L
# Outline: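 E. coli DH10B carrying plasmid RGN238 blaOXA-1 tested by agar dilution on Luria Bertani agar, 10⁴ CFU/spot from a Steers replicator; inhibitor held fixed at 4 μg/ml while piperacillin was raised in doubling dilutions.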
# [5] = Binding affinity to beta-lactamase OXA-1 expressed in Escherichia coli BL21 (DE3) assessed as compound-enzyme covalent attachment by electrospray ionization mass spectrometry
# Outline: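 Purified OXA-1 (40 μM) incubated 15 min with 1.2 mM inhibitor (30:1 inhibitor:enzyme) in 20 mM diethanolamine, pH 8.6; protein diluted in acetonitrile-1% formic acid to 10 μM and analysed intact by nanospray ESI-QTOF MS; deconvoluted spectra compared with apo enzyme (theoretical mass 28,132 Da).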
SMILES,Ratio [1],Ratio [2] [µM⁻¹ s⁻¹],pKi [3],Kinact [3] [s⁻¹],inhibition [4],inhibition [5]
C[C@]1(Cn2ccnn2)[C@H](C(=O)O)N2C(=O)C[C@H]2S1(=O)=O [TAZOBACTAM],349,0.0015,4.10,0.12,,
O=C(O)C1=CS[C@@H]2/C(=C\c3cc4n(n3)CSC4)C(=O)N12 [PENEM-1],0,2.9,7.35,0.13,Active,Active
O=C(O)C1=CS[C@@H]2/C(=C\c3cc4n(n3)CSCC4)C(=O)N12 [PENEM-2],0,9.2,7.92,0.11,Active,Active
